Results on 2 compounds are retold here after ChEMBL document CHEMBL1949548, “A β-tryptase inhibitor with a tropanylamide scaffold to improve in vitro stability and to lower hERG channel binding affinity” (Bioorg Med Chem Lett, 2012).

Data set [1] in a line: Metabolic stability in human liver microsomes after 20 mins. In kind it is ADME, Microsome. The essentials: (§1)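 Liver microsomal fractions prepared by centrifugation. Compound incubated with the fractions for 20 min before the reaction was stopped. Stability expressed as percent of compound metabolized.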
In general terms: Liver microsomes are a subcellular fraction often used to study metabolism.

A short description of data set [2]: Metabolic stability in rat liver microsomes after 20 mins. The format is ADME, Microsome. The method, boiled down: as §1
Data set [3] is described as follows: Chemical stability in presence of human semicarbazide-sensitive amine oxidase assessed as compound remaining. In kind it is physicochemical. The essentials: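 Human semicarbazide-sensitive amine oxidase (hSSAO) stability read as percent of compound remaining after 24 h.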
The target of data set [4] is Cytochrome P450 3A4 (Homo sapiens, UniProt P08684). Put plainly: Inhibition of human CYP3A4 using midazolam as substrate by LC-MS/MS analysis. The format is ADME. The method, boiled down:
(§2)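 Direct-acting CYP inhibition was run in human liver microsomes. Activity was read by LC–MS/MS of marker-substrate turnover: midazolam for CYP3A4 and dexotromethorphan for CYP2D6. IC50 values were derived.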

In data set [5] the target is Cytochrome P450 2D6 (Homo sapiens, UniProt P10635). Description: Inhibition of human CYP2D6 using dexotromethorphan as substrate by LC-MS/MS analysis. The format is ADME. The essentials: as §2
The target of data set [6] is T1, hERG (KCNH2) (Homo sapiens, UniProt Q12809). Put plainly: Inhibition of human ERG at 1 uM by whole-cell patch clamp electrophysiology assay. The essentials:
(§3)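 hERG potassium channel expressed in Chinese hamster ovary cells. Channel currents recorded by whole-cell patch clamp electrophysiology, with percent inhibition of current reported.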
(In general: Patch clamp records ionic current or voltage across a cell membrane.)

The target in data set [7] is T1, hERG (KCNH2). Put plainly: Inhibition of human ERG at 10 uM by whole-cell patch clamp electrophysiology assay. The method, boiled down: as §3
The nature of data set [8]: Inhibition of human tryptase-beta using S-2366 as substrate by chromogenic assay.
In data set [9] the target is Voltage-gated inwardly rectifying potassium channel KCNH2 (Homo sapiens, UniProt Q12809). Put plainly: Inhibition of human ERG by whole-cell patch clamp electrophysiology assay. The method, boiled down: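 hERG potassium channel expressed in Chinese hamster ovary cells; channel currents recorded by whole-cell patch clamp electrophysiology.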
Sequence of Voltage-gated inwardly rectifying potassium channel KCNH2 (Q12809 whole entry): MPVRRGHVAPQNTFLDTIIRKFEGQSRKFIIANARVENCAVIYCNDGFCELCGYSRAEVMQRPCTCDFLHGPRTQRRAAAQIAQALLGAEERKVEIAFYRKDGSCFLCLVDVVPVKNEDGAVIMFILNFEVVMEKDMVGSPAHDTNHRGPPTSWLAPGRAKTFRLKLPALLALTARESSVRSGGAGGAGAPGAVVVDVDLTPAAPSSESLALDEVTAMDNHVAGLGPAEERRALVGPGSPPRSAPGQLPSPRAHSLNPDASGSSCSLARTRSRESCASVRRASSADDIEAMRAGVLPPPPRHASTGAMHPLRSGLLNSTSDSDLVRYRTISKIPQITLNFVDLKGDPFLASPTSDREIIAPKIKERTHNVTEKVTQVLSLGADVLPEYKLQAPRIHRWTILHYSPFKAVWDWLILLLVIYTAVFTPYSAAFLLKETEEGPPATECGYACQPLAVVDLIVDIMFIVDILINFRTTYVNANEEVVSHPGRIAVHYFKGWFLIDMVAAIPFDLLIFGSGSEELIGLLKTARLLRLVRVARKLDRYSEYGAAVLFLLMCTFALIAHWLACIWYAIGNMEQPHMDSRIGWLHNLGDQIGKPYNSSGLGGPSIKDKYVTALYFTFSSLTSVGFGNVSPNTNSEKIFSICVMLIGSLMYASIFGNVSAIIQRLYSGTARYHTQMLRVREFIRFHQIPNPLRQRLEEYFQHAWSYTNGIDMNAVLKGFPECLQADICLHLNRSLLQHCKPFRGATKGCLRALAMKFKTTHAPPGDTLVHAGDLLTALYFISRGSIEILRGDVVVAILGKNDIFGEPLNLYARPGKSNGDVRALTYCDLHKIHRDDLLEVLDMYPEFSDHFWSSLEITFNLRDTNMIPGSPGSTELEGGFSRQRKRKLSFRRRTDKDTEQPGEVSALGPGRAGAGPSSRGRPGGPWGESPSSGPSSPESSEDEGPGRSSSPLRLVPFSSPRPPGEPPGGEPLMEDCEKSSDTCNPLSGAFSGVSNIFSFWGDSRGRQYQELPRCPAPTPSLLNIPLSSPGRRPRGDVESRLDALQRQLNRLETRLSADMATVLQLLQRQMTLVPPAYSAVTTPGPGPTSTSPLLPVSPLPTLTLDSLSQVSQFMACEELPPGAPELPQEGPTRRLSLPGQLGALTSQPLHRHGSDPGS

Sequence of Cytochrome P450 2D6 (P10635 whole entry): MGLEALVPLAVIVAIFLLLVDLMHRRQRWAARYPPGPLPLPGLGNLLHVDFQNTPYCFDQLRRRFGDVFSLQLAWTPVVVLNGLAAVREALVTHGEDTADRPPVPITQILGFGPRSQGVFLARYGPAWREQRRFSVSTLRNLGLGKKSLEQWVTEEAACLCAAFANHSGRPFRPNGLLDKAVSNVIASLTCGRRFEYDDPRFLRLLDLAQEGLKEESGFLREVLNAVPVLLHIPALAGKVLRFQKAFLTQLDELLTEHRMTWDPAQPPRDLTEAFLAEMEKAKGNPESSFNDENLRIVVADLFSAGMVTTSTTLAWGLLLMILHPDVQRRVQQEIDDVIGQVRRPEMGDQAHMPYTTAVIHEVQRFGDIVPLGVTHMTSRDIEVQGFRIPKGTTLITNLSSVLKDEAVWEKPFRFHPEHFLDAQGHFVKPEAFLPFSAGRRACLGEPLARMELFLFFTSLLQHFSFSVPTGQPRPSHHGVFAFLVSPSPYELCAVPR
Sequence of Cytochrome P450 3A4 (P08684 whole entry): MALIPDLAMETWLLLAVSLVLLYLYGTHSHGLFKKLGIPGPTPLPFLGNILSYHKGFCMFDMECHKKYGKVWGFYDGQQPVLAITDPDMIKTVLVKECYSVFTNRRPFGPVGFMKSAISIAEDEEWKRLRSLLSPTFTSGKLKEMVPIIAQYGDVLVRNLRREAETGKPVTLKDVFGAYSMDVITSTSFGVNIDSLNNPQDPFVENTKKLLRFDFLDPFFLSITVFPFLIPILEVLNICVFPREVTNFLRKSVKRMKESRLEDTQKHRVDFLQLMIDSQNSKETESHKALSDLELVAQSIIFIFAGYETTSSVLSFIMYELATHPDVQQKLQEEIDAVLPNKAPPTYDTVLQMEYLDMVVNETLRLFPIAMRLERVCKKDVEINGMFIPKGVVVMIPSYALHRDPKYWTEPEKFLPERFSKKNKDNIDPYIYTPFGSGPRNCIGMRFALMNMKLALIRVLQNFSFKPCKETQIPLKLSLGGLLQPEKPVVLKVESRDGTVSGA
T1 sequence (Q12809 whole entry): as the sequence (Q12809 whole entry) above

Consider `CCCOc1sc(C(=O)N2[C@H]3CC[C@H]2CC(c2cc(CN)ccc2F)C3)c(C)c1Br` (some centres undefined), for which the metabolized at 20 min in data set [1] worked out at 7%; in data set [2], 0%. Also, the Stability in data set [3] is given as 86%. Besides, the IC50 was 5.3 µM in [4] and 6.9 µM in data set [5]. In addition, in data set [6], the inhibition at 1 µM came out at 14%. In data set [7], 10 µM produced 36% inhibition.
`CCCOc1sc(C(=O)N2CCC(c3cccc(CN)c3)CC2)c(C)c1Br` registered an inhibition constant (Ki) in [8] of 0.022 µM. For the same compound, the metabolized at 20 min worked out at 26% in data set [1] and 6% in data set [2]. Moreover, the Stability in data set [3] amounted to 70%. Besides, the IC50 was found to be 4.7 µM in data set [4], 2.5 µM in data set [5] and 1 µM in data set [9].

As usually defined, the IC50 is the point on the concentration scale where inhibition reaches its midpoint. A lower IC50 goes with greater potency in that assay. In general, inhibition refers to the drop in the measured response relative to a control, in per cent. The term Ki denotes the equilibrium dissociation constant of an inhibitor or competing ligand from its target. Low readings indicate a stronger hold on the target, high ones a looser hold on the target.
